Drawing on ChEMBL document CHEMBL4330056, “Synthesis and Cytotoxic and Antiviral Profiling of Pyrrolo- and Furo-Fused 7-Deazapurine Ribonucleosides” (J Med Chem, 2018), this text covers Activity and Drug metabolism for 3 compounds.

One data set concerns DNA. The experiment in a line: Induction of DNA damage in human U2OS cells transfected with 53BP1-GFP fusion gene assessed as increase in number of foci per nucleus measured at 1 hr intervals for 11 hrs by fluorescence-based assay. The format is functional, cell-based. Put shortly: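 U2OS osteosarcoma reporter line stably expressing 53BP1-GFP treated up to 11 h, with etoposide as the double-strand-break reference. 53BP1 foci in nuclei imaged by confocal microscopy (40× objective).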

The target in data set [1] is T1, Adenosine kinase (Homo sapiens, UniProt P55263). The experiment in a line: Drug metabolism in human BJ cells assessed as ADK-mediated compound phosphorylation level per 5x10^5 cells at 1 umol/L after 1 hr by UPLC-MS/MS analysis. The class given is ADME, cell-based. Conditions: 1 µM. In short, it runs like this: (§1)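 BJ (normal) and HCT116 (malignant) cells exposed to nucleoside at 1 or 10 μmol/L for 1 or 3 h. Intracellular nucleoside and its monophosphate quantified against synthetic monophosphate standards. Values given as pmol per 5 × 10^5 cells.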

For data set [2], the target named is T1, Adenosine kinase. The experiment in a line: Drug metabolism in human HCT116 cells assessed as ADK-mediated compound phosphorylation level per 5x10^5 cells at 1 umol/L after 1 hr by UPLC-MS/MS analysis. The settings on record: 1 µM. The format is ADME, cell-based. In short, it runs like this:
as §1

Data set [3] has as its target T1, Adenosine kinase. Put plainly: Drug metabolism in human BJ cells assessed as ADK-mediated compound phosphorylation level per 5x10^5 cells at 1 umol/L after 3 hrs by UPLC-MS/MS analysis. The class given is ADME, cell-based. The settings on record: 1 µM. Put shortly:
as §1

For data set [4], the target named is T1, Adenosine kinase. The experiment in a line: Drug metabolism in human HCT116 cells assessed as ADK-mediated compound phosphorylation level per 5x10^5 cells at 1 umol/L after 3 hrs by UPLC-MS/MS analysis. The format is ADME, cell-based. The settings on record: 1 µM. In short, it runs like this:
as §1

Data set [5] deals with T1, Adenosine kinase. Put plainly: Drug metabolism in human BJ cells assessed as ADK-mediated compound phosphorylation level per 5x10^5 cells at 10 umol/L after 1 hr by UPLC-MS/MS analysis. The class given is ADME, cell-based. Conditions: 10 µM. Put shortly:
as §1

Data set [6] deals with T1, Adenosine kinase. The experiment in a line: Drug metabolism in human HCT116 cells assessed as ADK-mediated compound phosphorylation level per 5x10^5 cells at 10 umol/L after 1 hr by UPLC-MS/MS analysis. The class given is ADME, cell-based. Conditions: 10 µM. Put shortly:
as §1

The target in data set [7] is T1, Adenosine kinase. The experiment in a line: Drug metabolism in human BJ cells assessed as ADK-mediated compound phosphorylation level per 5x10^5 cells at 10 umol/L after 3 hrs by UPLC-MS/MS analysis. The format is ADME, cell-based. Conditions: 10 µM. Put shortly: as §1
In data set [8] the target is T1, Adenosine kinase. Put plainly: Drug metabolism in human HCT116 cells assessed as ADK-mediated compound phosphorylation level per 5x10^5 cells at 10 umol/L after 3 hrs by UPLC-MS/MS analysis. Conditions: 10 µM. The class given is ADME, cell-based. In short, it runs like this: as §1

Activity calls are given as the source filed them. The calls are words filed in the database; no cut-off is given here.

T1 sequence (P55263 whole entry): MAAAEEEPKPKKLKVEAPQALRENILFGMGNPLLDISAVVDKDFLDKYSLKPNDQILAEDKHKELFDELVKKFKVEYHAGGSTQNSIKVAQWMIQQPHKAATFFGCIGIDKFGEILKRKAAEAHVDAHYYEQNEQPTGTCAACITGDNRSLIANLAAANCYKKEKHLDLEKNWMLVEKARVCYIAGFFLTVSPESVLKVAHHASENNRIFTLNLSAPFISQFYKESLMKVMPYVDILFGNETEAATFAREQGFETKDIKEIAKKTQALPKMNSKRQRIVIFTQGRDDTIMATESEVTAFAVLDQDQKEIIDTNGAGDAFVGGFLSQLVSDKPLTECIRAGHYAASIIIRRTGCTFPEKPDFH

Turning to `COc1cc([C@@H]2c3cc4c(cc3[C@@H](O[C@@H]3O[C@@H]5CO[C@@H](C)O[C@H]5[C@H](O)[C@H]3O)[C@H]3COC(=O)[C@H]23)OCO4)cc(OC)c1O`, the result in the data set with DNA was Active.
For `Cc1ncnc2c1c1occc1n2[C@@H]1O[C@H](COP(=O)([O-])O)[C@@H](O)[C@H]1O.[Na+]`, the Drug metabolism on Adenosine kinase [1] was determined as 223.51 pmol; at Adenosine kinase [2], 511.81 pmol; on Adenosine kinase [3], 241.05 pmol; on Adenosine kinase [4] it was 1167.4 pmol; on Adenosine kinase [5], 4488.64 pmol; on Adenosine kinase [6], 9531.67 pmol. In addition, the Drug metabolism on Adenosine kinase [7] worked out at 4920.41 pmol; at Adenosine kinase [8] it was 12533.33 pmol.
For `Cc1ncnc2c1c1c(ccn1C)n2[C@@H]1O[C@H](COP(=O)([O-])O)[C@@H](O)[C@H]1O.[Na+]`, the Drug metabolism at Adenosine kinase [1] is on record as 220.92 pmol; on Adenosine kinase [2], 466.96 pmol; on Adenosine kinase [3], 332.63 pmol; on Adenosine kinase [4] it was 1079.19 pmol; on Adenosine kinase [5], 1531.57 pmol; at Adenosine kinase [6] it was 8868.83 pmol. For the same compound, the Drug metabolism on Adenosine kinase [7] was determined as 5041.67 pmol; at Adenosine kinase [8], 12049.83 pmol.
